# Experimental data from ChEMBL document CHEMBL1134459 (J Med Chem, 2001).
# Several values for one entry are separate records, joined by “and”; a condition that tells them apart may be missing. Equal entries are not always repeated.
# Key:
# [1] = biological target: T1, Intercellular adhesion molecule 1 (Homo sapiens, UniProt P05362); test: In vitro inhibitory potency compared to TNF-alpha induced Intercellular adhesion molecule-1 in human endothelial cells (ELISA assay); assay type: cell-based, Endothelial cell
# Summary of the method: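 Primary HUVECs seeded at 5 × 10^4 cells/mL in EBM/2% FBS with supplements. After 24 h of compound at 37 °C, TNFα was added to 5 ng/mL final for 6 h at 37 °C. Cell-surface ICAM-1 was detected with a mouse monoclonal antibody, then HRP anti-mouse IgG and OPD, with absorbance at 490 nm. Triplicate determinations.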
# [2] = biological target: T1, Intercellular adhesion molecule 1; test: Inhibition of intercellular adhesion molecule-1 (ICAM1) in human endothelial cells; assay type: cell-based, Endothelial cell
# Summary of the method: (§1)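 Whole-cell ELISA on primary HUVECs plated at 5 × 10^4 cells/mL in EBM/2% FBS with growth supplements. Compound preincubated 24 h at 37 °C, then inducer added (TNFα at 5 ng/mL final, or IL-1β or PMA in its place) for 6 h at 37 °C. Mouse monoclonal anti-E-selectin, anti-ICAM-1 or anti-VCAM-1 was applied overnight at 4 °C, then HRP anti-mouse IgG. Detection with OPD, A490. Triplicate assays.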
# [3] = biological target: T1, Intercellular adhesion molecule 1; test: In vitro inhibitory potency compared to PMA induced Intercellular adhesion molecule-1 expression in human endothelial cells (ELISA assay); assay type: cell-based, Endothelial cell
# Summary of the method: (§2)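 Primary HUVECs seeded at 5 × 10^4 cells/mL in EBM/2% FBS with EGF, bovine brain extract and gentamicin. Compound added next day for 24 h at 37 °C, then inducer (IL-1β or PMA, level not stated) for 6 h at 37 °C. Whole-cell ELISA used mouse monoclonal anti-ICAM-1 or anti-VCAM-1, HRP donkey anti-mouse IgG and OPD, read at 490 nm. Run in triplicate.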
# [4] = biological target: T2, E-selectin (Homo sapiens) (UniProt P16581); test: In vitro inhibitory potency compared to PMA induced Selectin E expression in human endothelial cells (ELISA assay) at 1 uM; assay type: cell-based; details: Endothelial cell
# T2 sequence (whole entry): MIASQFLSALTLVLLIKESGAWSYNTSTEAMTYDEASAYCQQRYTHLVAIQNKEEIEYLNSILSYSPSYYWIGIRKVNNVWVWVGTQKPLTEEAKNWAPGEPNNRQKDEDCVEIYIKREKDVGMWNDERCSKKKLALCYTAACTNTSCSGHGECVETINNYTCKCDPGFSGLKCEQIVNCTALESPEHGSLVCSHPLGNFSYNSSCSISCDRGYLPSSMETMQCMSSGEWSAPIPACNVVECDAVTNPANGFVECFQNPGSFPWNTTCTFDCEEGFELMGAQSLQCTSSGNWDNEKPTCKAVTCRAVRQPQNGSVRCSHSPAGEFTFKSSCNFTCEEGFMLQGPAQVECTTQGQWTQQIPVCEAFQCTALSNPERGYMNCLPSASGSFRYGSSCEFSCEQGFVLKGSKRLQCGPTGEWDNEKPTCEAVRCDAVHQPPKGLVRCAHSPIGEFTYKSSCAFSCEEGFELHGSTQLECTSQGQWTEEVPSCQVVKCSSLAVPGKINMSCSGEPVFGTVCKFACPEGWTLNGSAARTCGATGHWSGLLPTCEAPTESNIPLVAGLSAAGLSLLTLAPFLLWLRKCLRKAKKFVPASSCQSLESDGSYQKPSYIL
# Summary of the method: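 HUVEC whole-cell ELISA with PMA substituted for TNFα as inducer. Compound preincubated 24 h at 37 °C, then 6 h induction at 37 °C. E-selectin detected with mouse monoclonal antibody and HRP anti-mouse IgG, OPD development, A490. Value given as percent inhibition at a single concentration of 1 µM.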
# E-selectin [5] = biological target: T3, E-selectin (Homo sapiens, UniProt P16581); test: Inhibition of selectin E in human endothelial cells; assay type: cell-based, Endothelial cell; summary of the method: as §1
# T3 sequence (P16581 whole entry): T2 sequence (whole entry)
# E-selectin [6] = biological target: T3, E-selectin; test: In vitro inhibitory potency compared to IL1-beta induced Selectin E in human endothelial cells (ELISA assay); assay type: cell-based, Endothelial cell; summary of the method: as §1
# E-selectin [7] = biological target: T3, E-selectin; test: In vitro inhibitory potency compared to TNF-alpha induced Selectin E expression in human endothelial cells (ELISA assay); assay type: cell-based, Endothelial cell; summary of the method: as §1
# [8] = biological target: T1, Intercellular adhesion molecule 1; test: In vitro inhibitory potency compared to IL1-beta induced Intercellular adhesion molecule-1 in human endothelial cells (ELISA assay); assay type: cell-based, Endothelial cell; summary of the method: as §2
# [9] = biological target: T4, Vascular cell adhesion protein 1 (Homo sapiens) (UniProt P19320); details: Endothelial cell
# T4 sequence (whole entry): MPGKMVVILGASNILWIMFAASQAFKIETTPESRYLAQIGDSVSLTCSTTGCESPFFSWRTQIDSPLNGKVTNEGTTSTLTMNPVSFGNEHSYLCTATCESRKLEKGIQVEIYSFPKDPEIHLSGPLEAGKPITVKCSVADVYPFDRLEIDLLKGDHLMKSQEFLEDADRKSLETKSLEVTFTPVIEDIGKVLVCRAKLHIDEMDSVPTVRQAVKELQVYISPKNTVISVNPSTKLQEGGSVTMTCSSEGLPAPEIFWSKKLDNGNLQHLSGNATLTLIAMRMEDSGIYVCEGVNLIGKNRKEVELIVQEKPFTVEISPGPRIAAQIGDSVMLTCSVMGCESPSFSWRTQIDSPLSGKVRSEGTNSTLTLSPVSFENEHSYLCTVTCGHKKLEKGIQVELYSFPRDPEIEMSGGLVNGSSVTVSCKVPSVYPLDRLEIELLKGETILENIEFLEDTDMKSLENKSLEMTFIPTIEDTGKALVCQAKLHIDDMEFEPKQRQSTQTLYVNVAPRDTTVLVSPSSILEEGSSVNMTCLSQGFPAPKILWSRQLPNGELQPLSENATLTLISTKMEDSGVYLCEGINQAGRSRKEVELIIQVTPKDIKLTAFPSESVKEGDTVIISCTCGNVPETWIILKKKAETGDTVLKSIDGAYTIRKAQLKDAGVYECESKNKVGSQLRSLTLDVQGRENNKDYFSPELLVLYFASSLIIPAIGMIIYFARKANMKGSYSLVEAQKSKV
# Mus musculus [10] = test: Efficacy in serum sICAM-1 at 30 mg/kg of oral dosing in an inhaled allergen-induced cell influx in mice.; assay type: functional
# Summary of the method: (§3)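 Mouse inhaled-allergen model. Compounds or vehicle (0.2% methylcellulose) given orally 18 h and 1 h before the first of two allergen inhalations. Lungs lavaged 24-27 h after the first inhalation. Read-outs were lavage cell count (no./µL), neutrophil and eosinophil percentages, and soluble ICAM-1 in serum and BAL 24 h after antigen. Values are mean ± SE.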
# Mus musculus [11] = test: % Efficacy in eosinophils at 30 mg/kg of oral dosing in an inhaled allergen-induced cell influx in mice.; assay type: functional, Eosinophil; summary of the method: as §3
# Mus musculus [12] = test: % Efficacy in neutrophils at 30 mg/kg of oral dosing in an inhaled allergen-induced cell influx in mice.; assay type: functional; summary of the method: as §3
# Mus musculus [13] = test: Efficacy in lBAL sICAM-1 at 30 mg/kg of oral dosing in an inhaled allergen-induced cell influx in mice.; assay type: functional; summary of the method: as §3
# Mus musculus [14] = test: Efficacy in lavage cells at 30 mg/kg of oral dosing in an inhaled allergen-induced cell influx in mice.; assay type: functional; summary of the method: as §3
# [15] = Toxicity in HUVEC cell lysates.; assay type: cell-based, Lysate; details: human
# [16] = biological target: T1, Intercellular adhesion molecule 1; test: In vitro inhibitory potency compared to PMA induced Intercellular adhesion molecule-1 in human endothelial cells (ELISA assay); assay type: cell-based, Endothelial cell; summary of the method: as §1
# Mus musculus [17] = test: Efficacy in serum sICAM-1 at 30 mg/kg of oral dosing in an inhaled allergen-induced cell influx in 6 mice.; assay type: functional; summary of the method: as §3
# Mus musculus [18] = test: Efficacy in serum sICAM-1 at 3 mg/kg of oral dosing in an inhaled allergen-induced cell influx in 7 mice.; assay type: functional; summary of the method: as §3
# Mus musculus [19] = test: % Efficacy in eosinophils at 0.3 mg/kg of oral dosing in an inhaled allergen-induced cell influx in 7 mice.; assay type: functional, Eosinophil; summary of the method: as §3
# Mus musculus [20] = test: % Efficacy in eosinophils at 30 mg/kg of oral dosing in an inhaled allergen-induced cell influx in 6 mice.; assay type: functional, Eosinophil; summary of the method: as §3
# Mus musculus [21] = test: % Efficacy in eosinophils at 3 mg/kg of oral dosing in an inhaled allergen-induced cell influx in 7 mice.; assay type: functional, Eosinophil; summary of the method: as §3
# Mus musculus [22] = test: % Efficacy in neutrophils at 0.3 mg/kg of oral dosing in an inhaled allergen-induced cell influx in 7 mice.; assay type: functional; summary of the method: as §3
# Mus musculus [23] = test: % Efficacy in neutrophils at 30 mg/kg of oral dosing in an inhaled allergen-induced cell influx in 6 mice.; assay type: functional; summary of the method: as §3
# Mus musculus [24] = test: % Efficacy in neutrophils at 3 mg/kg of oral dosing in an inhaled allergen-induced cell influx in 7 mice.; assay type: functional; summary of the method: as §3
# Mus musculus [25] = test: Efficacy in lBAL sICAM-1 at 0.3 mg/kg of oral dosing in an inhaled allergen-induced cell influx in 7 mice.; assay type: functional; summary of the method: as §3
# Mus musculus [26] = test: Efficacy in lBAL sICAM-1 at 30 mg/kg of oral dosing in an inhaled allergen-induced cell influx in 6 mice.; assay type: functional; summary of the method: as §3
# Mus musculus [27] = test: Efficacy in lBAL sICAM-1 at 3 mg/kg of oral dosing in an inhaled allergen-induced cell influx in 7 mice.; assay type: functional; summary of the method: as §3
# Mus musculus [28] = test: Efficacy in lavage cells at 0.3 mg/kg of oral dosing in an inhaled allergen-induced cell influx in 7 mice.; assay type: functional; summary of the method: as §3
# Mus musculus [29] = test: Efficacy in lavage cells at 3 mg/kg of oral dosing in an inhaled allergen-induced cell influx in 7 mice.; assay type: functional; summary of the method: as §3
# Mus musculus [30] = test: Efficacy in serum sICAM-1 at 0.3 mg/kg of oral dosing in an inhaled allergen-induced cell influx in 7 mice.; assay type: functional; summary of the method: as §3
# [31] = Solubility in pH 7.4 buffer.; assay type: physicochemical
# T1 sequence (P05362 whole entry): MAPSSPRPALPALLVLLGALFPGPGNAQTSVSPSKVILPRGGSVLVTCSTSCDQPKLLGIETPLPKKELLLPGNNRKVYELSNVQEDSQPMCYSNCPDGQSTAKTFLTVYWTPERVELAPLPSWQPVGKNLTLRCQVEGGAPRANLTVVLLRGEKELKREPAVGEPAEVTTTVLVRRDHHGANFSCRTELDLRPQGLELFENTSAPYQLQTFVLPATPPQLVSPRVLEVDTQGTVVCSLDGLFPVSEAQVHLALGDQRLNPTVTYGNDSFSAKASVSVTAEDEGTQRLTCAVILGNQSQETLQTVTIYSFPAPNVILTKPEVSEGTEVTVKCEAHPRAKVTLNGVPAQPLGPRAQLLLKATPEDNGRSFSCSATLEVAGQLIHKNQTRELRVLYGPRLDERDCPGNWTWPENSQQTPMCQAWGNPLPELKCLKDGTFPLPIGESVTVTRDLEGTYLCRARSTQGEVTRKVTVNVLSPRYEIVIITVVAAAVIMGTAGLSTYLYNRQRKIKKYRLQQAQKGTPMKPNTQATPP
smiles,measurement,setting,value
CNC(=O)c1cc2c(Oc3ccc(Cl)cc3)cncc2s1,IC50,[1],15 nM
same,IC50,[2],17 nM
same,IC50,[3],15 nM
same,inhibition,[4],43%
same,IC50,E-selectin [5],8 nM
same,IC50,E-selectin [6],25 nM
same,IC50,E-selectin [7],20 nM
same,IC50,[8],10 nM
same,Inhibition at 1uM,[9],49%
CNC(=O)c1cc2c(Oc3ccc(C(F)(F)F)cc3)cncc2s1,Efficacy,Mus musculus [10],19.6 µg/mL
same,Efficacy,Mus musculus [11],10%
same,Efficacy,Mus musculus [12],48%
same,Efficacy,Mus musculus [13],1.89 µg/mL
same,Efficacy,Mus musculus [14],107 number ul-1
NC(=O)c1cc2c(Oc3ccc(Br)cc3)cncc2s1,IC50,[15],> 100000 nM
same,IC50,[1],3 nM
same,IC50,[2],5 nM
same,IC50,[16],6 nM
same,inhibition,[4],48%
same,IC50,E-selectin [5],4 nM
same,IC50,E-selectin [6],6 nM
same,IC50,E-selectin [7],4 nM
same,Efficacy,Mus musculus [17],18.8 µg/mL and 18.5 µg/mL
same,Efficacy,Mus musculus [18],21.3 µg/mL
same,Efficacy,Mus musculus [19],19%
same,Efficacy,Mus musculus [20],8% and 9%
same,Efficacy,Mus musculus [21],14%
same,Efficacy,Mus musculus [22],44%
same,Efficacy,Mus musculus [23],38% and 57%
same,Efficacy,Mus musculus [24],60%
same,Efficacy,Mus musculus [25],2.67 µg/mL
same,Efficacy,Mus musculus [26],1.74 µg/mL and 1.99 µg/mL
same,Efficacy,Mus musculus [27],2.68 µg/mL
same,Efficacy,Mus musculus [28],282 number ul-1
same,Efficacy,Mus musculus [29],319 number ul-1
same,Efficacy,Mus musculus [30],20.7 µg/mL
same,solubility,[31],0.46 µg/mL
same,IC50,[8],3 nM
